The results in this text go back to ChEMBL document CHEMBL1250553, “Synthesis, cytotoxicity and liposome preparation of 28-acetylenic betulin derivatives” (Bioorg Med Chem, 2010).

In general, IC50 refers to the point on the concentration scale where inhibition reaches its midpoint. Higher therefore signals a need for much substance.

Experiment [1] in a line: Cytotoxicity against human 518A2 cells after 96 hrs by sulforhodamine B assay. The class given is functional, cell-based. The following applies: 518A2, 96 h. The essentials:
(§1)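 Human tumour cell lines in 96-well plates, exposed to test compounds for 96 h, then read by colorimetric sulforhodamine B staining. Viable cells are expressed as % of untreated controls. IC50 is taken from dose–response curves, top concentration 30 µM, as the mean of at least three independent experiments (variation generally 10%). Compounds are given as DMSO solutions or as an aqueous liposomal formulation.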

Experiment [2] is described as follows: Cytotoxicity against human A253 cells after 96 hrs by sulforhodamine B assay. The class given is functional, cell-based. The following applies: A253, 96 h. The procedure, abridged: as §1
A short description of experiment [3]: Cytotoxicity against human liposarcoma cells after 96 hrs by sulforhodamine B assay. The format is functional, cell-based. The essentials: as §1
Experiment [4] concerns A2780. Briefly: Induction of apoptosis in human A2780 cells assessed as floating cells at IC90 concentration after 24 hrs by Trypan blue exclusion test. The format is functional, cell-based. The essentials:
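A2780 ovarian cancer cells treated for 24 h. Floating cells are collected and scored by trypan-blue exclusion: apoptotic cells exclude the dye, necrotic cells stain blue.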

The test system of experiment [5] is SW480. Briefly: Induction of apoptosis in human SW480 cells assessed as DNA ladder formation at IC90 concentration after 24 hrs by DNA gel electrophoresis analysis. The class given is functional, cell-based. The procedure, abridged: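 SW480 colon cancer cells treated for 24 h. Floating cells are collected, and DNA is analysed by gel electrophoresis for endonuclease-generated fragment laddering.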

Experiment [6] relates to A2780 (Homo sapiens). Nature of the experiment: Induction of apoptosis in human A2780 cells assessed as floating cells at IC90 concentration after 24 hrs by Trypan blue exclusion test.
In experiment [7] the test system is SW480 (Homo sapiens). Briefly: Induction of apoptosis in human SW480 cells assessed as DNA ladder formation at IC90 concentration after 24 hrs by DNA gel electrophoresis analysis.
Experiment [8] deals with 518A2. Nature of the experiment: Cytotoxicity against human 518A2 cells at 30 uM after 96 hrs by sulforhodamine B assay. The class given is functional, cell-based. The procedure, abridged: (§2)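 Growth inhibition at the highest tested concentration, 30 µM, after 96 h exposure in 96-well plates. Read by SRB staining as % viable cells relative to untreated controls, from at least three independent experiments.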
For orientation: Sulforhodamine B stains cellular protein and so reports cell mass.

Experiment [9] deals with A-431. Nature of the experiment: Cytotoxicity against human A431 cells at 30 uM after 96 hrs by sulforhodamine B assay. The format is functional, cell-based. The procedure, abridged: as §2
Experiment [10] deals with A253. Briefly: Cytotoxicity against human A253 cells at 30 uM after 96 hrs by sulforhodamine B assay. The format is functional, cell-based. The procedure, abridged:
as §2

Experiment [11] concerns FaDu. Nature of the experiment: Cytotoxicity against human FADU cells at 30 uM after 96 hrs by sulforhodamine B assay. The class given is functional, cell-based. The procedure, abridged: as §2
For experiment [12], the system named is A549. Nature of the experiment: Cytotoxicity against human A549 cells at 30 uM after 96 hrs by sulforhodamine B assay. The format is functional, cell-based. The essentials: as §2
The test system of experiment [13] is A2780. Briefly: Cytotoxicity against human A2780 cells at 30 uM after 96 hrs by sulforhodamine B assay. The format is functional, cell-based. The procedure, abridged: as §2
The test system of experiment [14] is DLD-1. Nature of the experiment: Cytotoxicity against human DLD1 cells at 30 uM after 96 hrs by sulforhodamine B assay. The class given is functional, cell-based. The procedure, abridged: as §2
Experiment [15] relates to HCT-8. Nature of the experiment: Cytotoxicity against human HCT8 cells at 30 uM after 96 hrs by sulforhodamine B assay. The format is functional, cell-based. The essentials:
as §2

For experiment [16], the system named is HCT-116. Briefly: Cytotoxicity against human HCT116 cells at 30 uM after 96 hrs by sulforhodamine B assay. The class given is functional, cell-based. The essentials: as §2
The test system of experiment [17] is HT-29. Nature of the experiment: Cytotoxicity against human HT-29 cells at 30 uM after 96 hrs by sulforhodamine B assay. The format is functional, cell-based. The essentials: as §2
In experiment [18] the test system is SW480. Briefly: Cytotoxicity against human SW480 cells at 30 uM after 96 hrs by sulforhodamine B assay. The format is functional, cell-based. The procedure, abridged:
as §2

Experiment [19] relates to 8505C. Briefly: Cytotoxicity against human 8505C cells at 30 uM after 96 hrs by sulforhodamine B assay. The class given is functional, cell-based. The essentials:
as §2

Experiment [20] concerns SW-1736. Briefly: Cytotoxicity against human SW1736 cells at 30 uM after 96 hrs by sulforhodamine B assay. The class given is functional, cell-based. The procedure, abridged: as §2
Experiment [21] relates to MCF7. Briefly: Cytotoxicity against human MCF7 cells at 30 uM after 96 hrs by sulforhodamine B assay. The format is functional, cell-based. The procedure, abridged: as §2
Experiment [22] is filed under the species Homo sapiens. Briefly: Cytotoxicity against human liposarcoma cells at 30 uM after 96 hrs by sulforhodamine B assay. The class given is functional, cell-based. The essentials:
as §2

In experiment [23] the test system is A-431. Briefly: Cytotoxicity against human A431 cells after 96 hrs by sulforhodamine B assay. The class given is functional, cell-based. The following applies: A-431, 96 h. The procedure, abridged: as §1
The test system of experiment [24] is FaDu. Nature of the experiment: Cytotoxicity against human FADU cells after 96 hrs by sulforhodamine B assay. The class given is functional, cell-based. The essentials: as §1
For experiment [25], the system named is A549. Briefly: Cytotoxicity against human A549 cells after 96 hrs by sulforhodamine B assay. The format is functional, cell-based. The following applies: A549, 96 h. The procedure, abridged: as §1
Experiment [26] relates to A2780. Briefly: Cytotoxicity against human A2780 cells after 96 hrs by sulforhodamine B assay. To be noted: A2780, 96 h. The format is functional, cell-based. The essentials:
as §1

In experiment [27] the test system is DLD-1. Briefly: Cytotoxicity against human DLD1 cells after 96 hrs by sulforhodamine B assay. The class given is functional, cell-based. The following applies: DLD-1, 96 h. The procedure, abridged: as §1
Experiment [28] deals with HCT-8. Briefly: Cytotoxicity against human HCT8 cells after 96 hrs by sulforhodamine B assay. The class given is functional, cell-based. To be noted: HCT-8, 96 h. The essentials:
as §1

In experiment [29] the test system is HCT-116. Nature of the experiment: Cytotoxicity against human HCT116 cells after 96 hrs by sulforhodamine B assay. The format is functional, cell-based. To be noted: HCT-116, 96 h. The procedure, abridged:
as §1

Experiment [30] concerns HT-29. Nature of the experiment: Cytotoxicity against human HT-29 cells after 96 hrs by sulforhodamine B assay. The class given is functional, cell-based. The following applies: HT-29, 96 h. The essentials:
as §1

Experiment [31] concerns SW480. Nature of the experiment: Cytotoxicity against human SW480 cells after 96 hrs by sulforhodamine B assay. The format is functional, cell-based. The following applies: SW480, 96 h. The procedure, abridged: as §1
In experiment [32] the test system is 8505C. Nature of the experiment: Cytotoxicity against human 8505C cells after 96 hrs by sulforhodamine B assay. The class given is functional, cell-based. The essentials:
as §1

Experiment [33] deals with SW-1736. Nature of the experiment: Cytotoxicity against human SW1736 cells after 96 hrs by sulforhodamine B assay. The following applies: SW-1736, 96 h. The format is functional, cell-based. The essentials:
as §1

For experiment [34], the system named is MCF7. Nature of the experiment: Cytotoxicity against human MCF7 cells after 96 hrs by sulforhodamine B assay. The class given is functional, cell-based. The following applies: MCF7, 96 h. The procedure, abridged:
as §1

Molecules are shown by their SMILES. The source made the active and inactive calls. The rule behind the calls is not given here.

As for `C=C(C)[C@@H]1CC[C@]2([C@H](O)C#CC(=O)OC)CC[C@]3(C)[C@H](CC[C@@H]4[C@@]5(C)CC[C@H](OC(C)=O)C(C)(C)[C@@H]5CC[C@]43C)[C@@H]12`, the IC50 in experiment [1] worked out at 5.9 µM; in experiment [2], 2.7 µM; in experiment [3], 4.2 µM. In addition, the result in experiment [4], in experiment [5], in [6] and in [7] was Active.

Regarding `C=C(C)[C@@H]1CC[C@]2(C(=O)C#CC(=O)OC)CC[C@]3(C)[C@H](CC[C@@H]4[C@@]5(C)CC[C@H](OC(C)=O)C(C)(C)[C@@H]5CC[C@]43C)[C@@H]12`, the inhibition result in [8], in experiment [9], in [10], in [11], in [12] and in experiment [13] was “inactive” in each case. Further, the inhibition result in experiment [14], in [15], in [16], in experiment [17], in experiment [18] and in experiment [19] was “inactive” throughout. The inhibition result in [20], in experiment [21] and in [22] was “inactive” in each case.

For `C=C(C)[C@@H]1CC[C@]2([C@@H]3OC(=O)C=C3N(C)C)CC[C@]3(C)[C@H](CC[C@@H]4[C@@]5(C)CC[C@H](OC(C)=O)C(C)(C)[C@@H]5CC[C@]43C)[C@@H]12`, the IC50 is 4.8 µM in [1]; 3.3 µM in experiment [23]; 4.9 µM in experiment [2]; 3.8 µM in experiment [24]; 6.1 µM in [25]; 2.6 µM in [26]. The IC50 came out at 3.6 µM in experiment [27]; 1.7 µM in [28]; 3.2 µM in [29]; 5.7 µM in experiment [30]; 2.2 µM in experiment [31]; 3.1 µM in experiment [32]. For the same compound, the IC50 in [33] came to 2.9 µM; in experiment [34], 6.9 µM; in [3], 5.3 µM. Besides, the outcome in experiment [4], in experiment [5], in experiment [6] and in [7] was Active.
